Test results from PubChem BioAssay AID463141 (The Scripps Research Institute Molecular Screening Center, 2010).
The campaign covered roughly 330,000 compounds. About 350 (0.11%) were called active. This is one part of a sample in which actives are shown more often than they occur. A number with no mark means an inactive call.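 How the source made its calls: active means activation above the mean of all tested compounds plus 3 SD (cut at about 21% in these data); inactive means the rest.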

target: Caspase-3 (Homo sapiens) (UniProt P42574); assay: activators of human procaspase-3 D3A mutant, primary screen, biochemical, absorbance, PC-3 D3A mutant, single concentration (AID 463141); conditions: recombinant procaspase-3 D3A, Ac-DEVD-pNA absorbance 405 nm; at 8.5 µM; stronger effect = higher value;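 further: 0% = DMSO alone and 100% = DMSO wells spiked with extra 5 µM PC-3 D3A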
Sequence (P42574 whole entry D9A/D28A/D175A): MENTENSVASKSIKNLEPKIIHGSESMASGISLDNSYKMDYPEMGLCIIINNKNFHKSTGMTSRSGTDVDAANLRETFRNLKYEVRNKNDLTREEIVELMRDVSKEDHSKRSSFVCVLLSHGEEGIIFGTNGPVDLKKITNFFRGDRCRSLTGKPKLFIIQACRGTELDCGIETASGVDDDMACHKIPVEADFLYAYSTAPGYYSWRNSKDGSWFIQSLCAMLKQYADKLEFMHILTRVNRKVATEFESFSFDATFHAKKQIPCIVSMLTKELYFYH
Outline: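 Compound: 8.5 µM single point, 0.8% DMSO / Material: Autoprocessing-dead procaspase-3 D3A mutant enzyme / Timing: 1 h preincubation plus 2 h reaction at 25 °C / Medium: Zinc-free HEPES/NaCl buffer with 0.01% Triton X-100 at pH 7.4 / Technique: 405 nm absorbance of p-nitroaniline, reads at 0 and 120 min / Repeats: one well per compound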

Compound | activation
CCN(c1ccc2c(c1)OCO2)S(=O)(=O)c1cc(Br)cc2c1N(C(=O)C1CC1)CC2 | 5.06%
NC(=O)c1nsc(C(=O)N(CCCN2CCOCC2)C(C(=O)NC2CCCCC2)c2ccc(Cl)cc2)c1N (stereo not given) | -8.01%
COc1ccc2nc(NC(=O)NC3CCCCC3)sc2c1 | -1.14%
CN1CCN(CCNC(=O)Nc2ccccc2[N+](=O)[O-])CC1 | 4.28%
COC(=O)c1cnc(Nc2cc(C)ccc2OC)c2ccccc12 | 35.2% (active)
O=C1[C@H]2[C@@H](c3ccc(F)cc3)N3C(=O)N(c4ccc(C(F)(F)F)cc4)C(=O)[C@@]3(Cc3ccccc3)[C@H]2C(=O)N1C1CCCCC1 | 5.91%
CCCN1CCN(C(=O)CCCNC(=O)c2ccc(Cl)cc2)CC1 | -2.14%
CC(C)OC(=O)c1cc(NC(=O)C2C3CCC(O3)C2C(=O)O)cc(C(=O)OC(C)C)c1 (stereo not given) | -5.36%
CC1CCN(C(=S)NC(=O)c2ccccc2Br)CC1 | -4.02%
CCn1c(SCC(=O)NC2=NCCS2)nnc1C(C)NC(=O)c1ccccc1F (stereo not given) | 2.41%
COc1ccc(CSc2nc(N3CCOCC3)c3c(c2C#N)CC(C)(C)OC3)cc1 | -2.72%
COc1ccc(-c2sc3ccc(OC)cc3c2C#Cc2ccccn2)cc1 | 21.3% (active)
O=C1c2ccccc2C(O)N1Cc1ccccc1Cl (stereo not given) | -2.13%
COc1ccc2sc(-c3ccc(N(C)C)cc3)c(C#CCO)c2c1 | 21.1%
CC(C)NC(=S)N1CCN(S(C)(=O)=O)CC1 | 9.6%
Cc1nn(C)cc1C(=O)NNC(=S)Nc1ccc(Cl)cc1 | -4.7%
COC(=O)C1=C(C)N(C(C)c2ccccc2)C(=O)/C1=C\c1ccco1 (stereo not given) | 1.04%
COc1cccc(C(=O)OCc2cc(=O)oc3c(C)c(C)ccc23)c1OC | 1.33%

Compound | activation
O=C(CC(NC(=O)c1ccccc1)c1ccccc1)Nc1ccc(F)c(F)c1 (stereo not given) | 5.87%
C[C@@H]1CN([C@H](C)CO)C(=O)c2cc(NC(=O)NC3CCCCC3)ccc2O[C@H]1CN(C)S(C)(=O)=O | -10.4%
COc1cc(CNCc2cccs2)cc(Br)c1OC | 2.29%
CCN(CC)S(=O)(=O)c1ccc(N2CCN(C)CC2)c(NC(=O)Nc2ccccc2F)c1 | 4.2%
CC(=O)c1sc(N/N=C/c2ccc(C(C)C)cc2)nc1C | -6.85%
COC(=O)[C@@H]1C[C@@]2(O)[C@H](O)[C@H](O)[C@H](O)C[C@H]2N1Cc1ccc(C(C)(C)C)cc1 | 1.49%
CCn1c(SCC(=O)Nc2ccc(C)cc2)nc2nc3c(cc2c1=O)CCCC3 | 3.79%
CSc1ccc(/C=C/C(=O)NC23CC4CC(CC(C4)C2)C3)cc1 | 2.05%
Cc1cc(C)n(-c2nc(O)cc(=O)[nH]2)n1 | 13.4%
COC(=O)c1nc2n(n1)C(c1ccc([N+](=O)[O-])cc1)C(C(=O)Nc1ccc(Cl)cc1)=C(C)N2 (stereo not given) | 3.68%
CC1CCN(C(=S)NC2CC3CCC2C3)CC1 (stereo not given) | -7.41%
O=C(Nc1ccccc1Cl)/C(Cl)=C(\Cl)S(=O)c1ccccc1 (stereo not given) | -26.7%
Cc1ccc(C(=O)N2CCCC(c3ccccc3)=N2)cc1 | 3.86%
COc1ccc(CCNC(=O)COC(=O)c2cc(=O)c3ccccc3o2)cc1 | -1.38%
C=CCn1c(SCc2nnc(-c3ccccc3)o2)nnc1C(O)c1ccccc1 (stereo not given) | -1.35%
O=S(=O)(O)Oc1c[nH]c2ccccc12 | 4.41%
C[C@H](CO)N1C[C@H](C)[C@@H](CN(C)S(=O)(=O)c2ccc(F)cc2)Oc2ccc(NC(=O)CCC(F)(F)F)cc2C1=O | 7.71%
